Results reported in ChEMBL document CHEMBL4251593, “Nontoxic combretafuranone analogues with high in vitro antibacterial activity” (Eur J Med Chem, 2018).
≈ marks a conversion by molar mass, not a printed value. Calls of active or inactive are those of the source. The rule behind the calls is not given here.

Legend:
TERT-RPE1 [1] = experiment: Cytotoxicity against human RPE1 cells assessed as reduction in cell viability after 48 hrs by ATPlite-based luminescent assay; details: RPE-1, 48 h
Procedure, shortened: (§1)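 Cells were grown […] with 10% FBS, glutamax, NEAA and pen/strep at 37 °C, 5% CO2. Media were DMEM for RPE-1, HepG2 and BJ (BJ plus 10 ng/ml bFGF), F-12K for PC3, and IMDM for K562/HL-60. Cells were seeded at 500 per well and dosed from DMSO at 12 concentrations, 40 µM to 1 nM, in triplicate. After 48 h, intracellular ATP was read by luminescence. ED50 was obtained by variable-slope nonlinear regression.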

BJ = experiment: Cytotoxicity against human BJ cells assessed as reduction in cell viability after 48 hrs by ATPlite-based luminescent assay; procedure, shortened: as §1
K562 [2] = experiment: Cytotoxicity against human K562 cells assessed as reduction in cell viability after 48 hrs by ATPlite-based luminescent assay; details: K562, 48 h; procedure, shortened: as §1
HL-60 [3] = experiment: Cytotoxicity against human HL60 cells assessed as reduction in cell viability after 48 hrs by ATPlite-based luminescent assay; details: HL-60, 48 h; procedure, shortened: as §1
PC-3 [4] = experiment: Cytotoxicity against human PC3 cells assessed as reduction in cell viability after 48 hrs by ATPlite-based luminescent assay; details: PC-3, 48 h; procedure, shortened: as §1
MCF7 = experiment: Cytotoxicity against human MCF7 cells assessed as reduction in cell viability after 48 hrs by ATPlite-based luminescent assay; details: MCF7, 48 h
HepG2 [5] = experiment: Cytotoxicity against human HepG2 cells assessed as reduction in cell viability after 48 hrs by ATPlite-based luminescent assay; details: HepG2, 48 h; procedure, shortened: as §1
TERT-RPE1 [6] = experiment: Induction of apoptosis in human RPE1 cells assessed as caspase 3/7 activity after 24 hrs by caspase-glo luminescent assay; type: cell-based; details: RPE-1, 24 h
Procedure, shortened: (§2)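 Cells were seeded at 500 per well in their growth media and exposed to 12 concentrations from 40 µM to 1 nM, delivered from DMSO, in triplicate. After 24 h, caspase-3/7 activity was read by Caspase-Glo luminescence. Data were normalized and ED50 was fitted by variable-slope nonlinear regression.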

K562 [7] = experiment: Induction of apoptosis in human K562 cells assessed as caspase 3/7 activity after 24 hrs by caspase-glo luminescent assay; type: cell-based; details: K562, 24 h; procedure, shortened: as §2
HL-60 [8] = experiment: Induction of apoptosis in human HL60 cells assessed as caspase 3/7 activity after 24 hrs by caspase-glo luminescent assay; type: cell-based; details: HL-60, 24 h; procedure, shortened: as §2
PC-3 [9] = experiment: Induction of apoptosis in human PC3 cells assessed as caspase 3/7 activity after 24 hrs by caspase-glo luminescent assay; type: cell-based; details: PC-3, 24 h; procedure, shortened: as §2
HepG2 [10] = experiment: Induction of apoptosis in human HepG2 cells assessed as caspase 3/7 activity after 24 hrs by caspase-glo luminescent assay; type: cell-based; details: HepG2, 24 h; procedure, shortened: as §2
Staphylococcus aureus [11] = experiment: Antibacterial activity against Staphylococcus aureus ATCC 6538 after 24 hrs by microdilution assay; type: functional; details: ATCC 6538, 24 h
Staphylococcus aureus [12] = experiment: Antibacterial activity against methicillin-resistant Staphylococcus aureus HK5996/08 clinical isolate after 24 hrs by microdilution assay; type: functional; details: HK5996/08, 24 h
[13] = system: Staphylococcus epidermidis; experiment: Antibacterial activity against Staphylococcus epidermidis HK6966/08 clinical isolate after 24 hrs by microdilution assay; type: functional; details: HK6966/08, 24 h
Enterococcus sp. [14] = experiment: Antibacterial activity against Enterococcus sp. HK14365/08 clinical isolate after 24 hrs by microdilution assay; type: functional; details: HK14365/08, 24 h
Escherichia coli [15] = experiment: Antibacterial activity against Escherichia coli ATCC 8739 after 24 hrs by microdilution assay; type: functional; details: ATCC 8739, 24 h
Procedure, shortened: (§3)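 Broth microdilution in Mueller-Hinton medium buffered to pH 7.4 (±0.2), with DMSO as diluent at no more than 2% final. Compounds were tested as 2-fold serial dilutions from 2000 to 0.488 µmol/l. The inoculum was 0.5 McFarland (1.5×10^8 cfu/ml). Plates were held at 37 °C and read visually at 24 and 48 h. MIC was taken as 95% growth inhibition versus control, determined twice in duplicate.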

Klebsiella pneumoniae [16] = experiment: Antibacterial activity against Klebsiella pneumoniae HK11750/08 clinical isolate after 24 hrs by microdilution assay; type: functional; details: HK11750/08, 24 h
Klebsiella pneumoniae [17] = experiment: Antibacterial activity against Klebsiella pneumoniae HK14368/08 clinical isolate after 24 hrs by microdilution assay; type: functional; details: HK14368/08, 24 h
Pseudomonas aeruginosa [18] = experiment: Antibacterial activity against Pseudomonas aeruginosa ATCC 9027 after 24 hrs by microdilution assay; type: functional; details: ATCC 9027, 24 h; procedure, shortened: as §3
Staphylococcus aureus [19] = experiment: Antibacterial activity against Staphylococcus aureus ATCC 6538 after 48 hrs by microdilution assay; type: functional; details: ATCC 6538, 48 h
Staphylococcus aureus [20] = experiment: Antibacterial activity against methicillin-resistant Staphylococcus aureus HK5996/08 clinical isolate after 48 hrs by microdilution assay; type: functional; details: HK5996/08, 48 h
[21] = system: Staphylococcus epidermidis; experiment: Antibacterial activity against Staphylococcus epidermidis HK6966/08 clinical isolate after 48 hrs by microdilution assay; type: functional; details: HK6966/08, 48 h
Enterococcus sp. [22] = experiment: Antibacterial activity against Enterococcus sp. HK14365/08 clinical isolate after 48 hrs by microdilution assay; type: functional; details: HK14365/08, 48 h
Escherichia coli [23] = experiment: Antibacterial activity against Escherichia coli ATCC 8739 after 48 hrs by microdilution assay; type: functional; details: ATCC 8739, 48 h; procedure, shortened: as §3
Klebsiella pneumoniae [24] = experiment: Antibacterial activity against Klebsiella pneumoniae HK11750/08 clinical isolate after 48 hrs by microdilution assay; type: functional; details: HK11750/08, 48 h
Klebsiella pneumoniae [25] = experiment: Antibacterial activity against Klebsiella pneumoniae HK14368/08 clinical isolate after 48 hrs by microdilution assay; type: functional; details: HK14368/08, 48 h
Pseudomonas aeruginosa [26] = experiment: Antibacterial activity against Pseudomonas aeruginosa ATCC 9027 after 48 hrs by microdilution assay; type: functional; details: ATCC 9027, 48 h; procedure, shortened: as §3
Candida albicans [27] = experiment: Antifungal activity against Candida albicans ATCC 44859 up to 1 mM after 24 to 48 hrs by microdilution assay; type: functional, organism-based
Procedure, shortened: (§4)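 Fungal microdilution following modified CLSI M27-A3/M38-A2, in RPMI 1640 with L-glutamine and 0.165 M MOPS at pH 7.0, with DMSO no more than 2% final. Compounds were 2-fold serially diluted from 2000 to 0.488 µmol/l. The inoculum was 5×10^3 cfu/ml. Incubation was at 35 °C, read visually at 24/48 h (T. mentagrophytes at 72/120 h). MIC was IC80 for yeasts and IC50 for filamentous fungi, determined twice in duplicate.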

Candida albicans [28] = experiment: Antifungal activity against Candida albicans ATCC 90028 up to 1 mM after 24 to 48 hrs by microdilution assay; type: functional, organism-based; procedure, shortened: as §4
Candida parapsilosis = experiment: Antifungal activity against Candida parapsilosis ATCC 22019 up to 1 mM after 24 to 48 hrs by microdilution assay; type: functional, organism-based; procedure, shortened: as §4
Pichia kudriavzevii [29] = experiment: Antifungal activity against Candida krusei ATCC 6258 up to 1 mM after 24 to 48 hrs by microdilution assay; type: functional, organism-based; procedure, shortened: as §4
Pichia kudriavzevii [30] = experiment: Antifungal activity against Candida krusei E28 clinical isolate up to 1 mM after 24 to 48 hrs by microdilution assay; type: functional, organism-based; procedure, shortened: as §4
Candida tropicalis = experiment: Antifungal activity against Candida tropicalis 156 clinical isolate up to 1 mM after 24 to 48 hrs by microdilution assay; type: functional, organism-based; procedure, shortened: as §4
Nakaseomyces glabratus = experiment: Antifungal activity against Candida glabrata 20/I clinical isolate up to 1 mM after 24 to 48 hrs by microdilution assay; type: functional, organism-based; procedure, shortened: as §4
Clavispora lusitaniae = experiment: Antifungal activity against Candida lusitaniae 2446/I clinical isolate up to 1 mM after 24 to 48 hrs by microdilution assay; type: functional, organism-based; procedure, shortened: as §4
Trichosporon asahii = experiment: Antifungal activity against Trichosporon asahii 1188 clinical isolate up to 1 mM after 24 to 48 hrs by microdilution assay; type: functional, organism-based; procedure, shortened: as §4
Aspergillus fumigatus = experiment: Antifungal activity against Aspergillus fumigatus 231 up to 1 mM after 24 to 48 hrs by microdilution assay; type: functional, organism-based; procedure, shortened: as §4
Lichtheimia corymbifera = experiment: Antifungal activity against Absidia corymbifera 272 up to 1 mM after 24 to 48 hrs by microdilution assay; type: functional, organism-based; procedure, shortened: as §4
[31] = system: Trichophyton mentagrophytes; experiment: Antifungal activity against Trichophyton mentagrophytes 445 up to 1 mM after 72 to 120 hrs by microdilution assay; type: functional, organism-based; procedure, shortened: as §4

SMILES	IC50 (TERT-RPE1 [1]) [µM]	IC50 (BJ) [µM]	IC50 (K562 [2]) [µM]	IC50 (HL-60 [3]) [µM]	IC50 (PC-3 [4]) [µM]	IC50 (MCF7) [µM]	IC50 (HepG2 [5]) [µM]	IC50 (TERT-RPE1 [6]) [µM]	IC50 (K562 [7]) [µM]	IC50 (HL-60 [8]) [µM]	IC50 (PC-3 [9]) [µM]	IC50 (HepG2 [10]) [µM]	MIC95 (Staphylococcus aureus [11]) [µM]	MIC95 (Staphylococcus aureus [12]) [µM]	MIC95 [13] [µM]	MIC95 (Enterococcus sp. [14]) [µM]	MIC95 (Escherichia coli [15]) [µM]	MIC95 (Klebsiella pneumoniae [16]) [µM]	MIC95 (Klebsiella pneumoniae [17]) [µM]	MIC95 (Pseudomonas aeruginosa [18]) [µM]	also measured
COc1ccc(C2=C(c3cccc(Cl)c3Cl)C(=O)OC2(CO)CO)cc1	> 40	> 40	> 40	> 40	> 40	> 40	> 40	> 40	> 40	> 40	> 40	> 40	7.81 (≈ 3.09 µg/mL)	62.5 (≈ 24.7 µg/mL)	250 (≈ 98.8 µg/mL)	500 (≈ 198 µg/mL)	> 500	> 500	> 500	> 500	MIC95 (Staphylococcus aureus [19]): 15.6 µM (≈ 6.17 µg/mL); MIC95 (Staphylococcus aureus [20]): 125 µM (≈ 49.4 µg/mL); MIC95 [21]: 250 µM (≈ 98.8 µg/mL); MIC95 (Enterococcus sp. [22]): > 500 µM; MIC95 (Escherichia coli [23]): > 500 µM; MIC95 (Klebsiella pneumoniae [24]): > 500 µM; MIC95 (Klebsiella pneumoniae [25]): > 500 µM; MIC95 (Pseudomonas aeruginosa [26]): > 500 µM; Activity (Candida albicans [27]): inactive; Activity (Candida albicans [28]): inactive; Activity (Candida parapsilosis): inactive; Activity (Pichia kudriavzevii [29]): inactive; Activity (Pichia kudriavzevii [30]): inactive; Activity (Candida tropicalis): inactive; Activity (Nakaseomyces glabratus): inactive; Activity (Clavispora lusitaniae): inactive; Activity (Trichosporon asahii): inactive; Activity (Aspergillus fumigatus): inactive; Activity (Lichtheimia corymbifera): inactive; Activity [31]: inactive
O=C1OCC(c2ccccc2)=C1c1ccc(F)cc1	> 40	> 40	> 40	> 40	> 40	> 40	> 40	> 40	> 40	> 40	> 40	> 40	15.6 (≈ 3.97 µg/mL)	125 (≈ 31.8 µg/mL)	125 (≈ 31.8 µg/mL)	> 500	> 500	> 500	> 500	> 500	MIC95 (Staphylococcus aureus [19]): 15.6 µM (≈ 3.97 µg/mL); MIC95 (Staphylococcus aureus [20]): 125 µM (≈ 31.8 µg/mL); MIC95 [21]: 125 µM (≈ 31.8 µg/mL); MIC95 (Enterococcus sp. [22]): > 500 µM; MIC95 (Escherichia coli [23]): > 500 µM; MIC95 (Klebsiella pneumoniae [24]): > 500 µM; MIC95 (Klebsiella pneumoniae [25]): > 500 µM; MIC95 (Pseudomonas aeruginosa [26]): > 500 µM
COc1ccc(C2=C(c3ccc4c(c3)OCO4)COC2=O)cc1	> 40	> 40	15.7	15.5	> 40	> 40	> 40	> 40	> 40	> 40	> 40	> 40	7.81 (≈ 2.42 µg/mL)	> 500	125 (≈ 38.8 µg/mL)	> 500	> 500	> 500	> 500	> 500	MIC95 (Staphylococcus aureus [19]): 15.6 µM (≈ 4.85 µg/mL); MIC95 (Staphylococcus aureus [20]): > 500 µM; MIC95 [21]: 500 µM (≈ 155 µg/mL); MIC95 (Enterococcus sp. [22]): > 500 µM; MIC95 (Escherichia coli [23]): > 500 µM; MIC95 (Klebsiella pneumoniae [24]): > 500 µM; MIC95 (Klebsiella pneumoniae [25]): > 500 µM; MIC95 (Pseudomonas aeruginosa [26]): > 500 µM
